According to ChEMBL document CHEMBL5252608, “Eremoxylarins D-J, Antibacterial Eremophilane Sesquiterpenes Discovered from an Endolichenic Strain of Xylaria hypoxylon” (J Nat Prod, 2023):
Active and inactive are the calls of the source. The calls are words filed in the database; no cut-off is given here.

What was measured:
[1] = Selectivity index, ratio of CC50 for human Huh-7 cells to IC50 for antiviral activity against HCoV-229E harboring luciferase reporter gene infected in human Huh-7 cells; type: toxicity, cell-based; conditions: read-out: Ratio CC50/IC50
How it was run: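 Huh-7 cells (6×10^4/well) seeded and held 16 h at 37 °C, 5% CO₂, then treated 24 h with increasing compound concentrations. MTS viability read as formazan absorbance at 490 nm; CC50 derived, 3 experiments. Ratio taken against IC50 from the luciferase-reporter HCoV-229E infection assay in Huh-7 cells (MOI 0.5, 1 h plus 6 h).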

Human coronavirus 229E [2] = assay: Antiviral activity against HCoV-229E harboring luciferase reporter gene infected in human Huh-7 cells expressing TMPRSS2 assessed as reduction in viral replication pre-incubated for 1 hrs followed by replacement with fresh media for 6 hrs by renilla luciferase based luminometer analysis; type: functional, organism-based; conditions: time 7.0 hrs
How it was run: (§1)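 Huh-7 or Huh-7/TMPRSS2 cells in DMEM GlutaMAX-I with 10% FBS. Inoculated with luciferase-reporter HCoV-229E at MOI 0.5 for 1 h at 37 °C with compound at increasing concentrations (highest 50 μM). Virus then replaced by compound-containing medium for 6 h. Lysed for Renilla luciferase luminescence, normalised to DMSO control. Triplicate measures, 3 independent experiments, mean ± SEM.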

Human coronavirus 229E [3] = assay: Antiviral activity against HCoV-229E harboring luciferase reporter gene infected in human Huh-7 cells assessed as reduction in viral replication pre-incubated for 1 hrs followed by replacement with fresh media for 6 hrs by renilla luciferase based luminometer analysis; type: functional, organism-based; how it was run: as §1
Human coronavirus 229E [4] = assay: Antiviral activity against HCoV-229E harboring luciferase reporter gene infected in human Huh-7 cells expressing TMPRSS2 assessed as reduction in viral replication upto 50 uM pre-incubated for 1 hrs followed by replacement with fresh media for 6 hrs by renilla luciferase based luminometer analysis; type: functional, organism-based; conditions: time 7.0 hrs; how it was run: as §1
Human coronavirus 229E [5] = assay: Antiviral activity against HCoV-229E harboring luciferase reporter gene infected in human Huh-7 cells assessed as reduction in viral replication upto 50 uM pre-incubated for 1 hrs followed by replacement with fresh media for 6 hrs by renilla luciferase based luminometer analysis; type: functional, organism-based; conditions: time 7.0 hrs; how it was run: as §1

## C=C(C=O)[C@H]1CC=C2[C@H](OC(=O)/C(C)=C/CCCCCCC)CC[C@H](C(=O)O)[C@@]2(C)C1
[1]
  selectivity ratio: 2.57
Human coronavirus 229E [2]
  Activity: Active
Human coronavirus 229E [3]
  IC50: 18.1 µM
Human coronavirus 229E [3]; time 7.0 hrs
  Activity: Active

## C=C(C=O)[C@H]1CC=C2[C@H](OC(=O)/C(C)=C/C=C/CCCCC)CC[C@H](C(=O)O)[C@@]2(C)C1
Human coronavirus 229E [4]
  Activity: inactive
Human coronavirus 229E [5]
  Activity: inactive
